The values that follow come from paper PMC10329767 (Biochemistry, 2023).

Where “and” joins values, the source holds several entries; their conditions need not be identical. Identical values can stand only once.

Series [1] in a line: 19F NMR pH titration of the free amino acid in solution. It is filed as physicochemical. The settings on record: 19F NMR chemical shift vs pD. The method in brief:
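Free fluorinated Tyr amino acid (5 mg) dissolved in 30 mM deuterated PIPES buffer; pD adjusted with DCl or NaOD across pD 3.6–12.5. 19F spectra recorded on a 400 MHz spectrometer. The 19F chemical shift was plotted against pD and fitted to obtain pKa values.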

In series [2] the test system is 2,3,5-F3Y158 InhA. The class given is biochemical, Mycobacterium tuberculosis. The settings on record: 2,3,5-F3Y158 InhA vs wild-type.
The target in series [3] is 3-FY158 InhA. Kind of series: Direct binding fluorescence titration of NADH. More on the design: species or system Mycobacterium tuberculosis. The settings on record: 25 °C, pH 6.8.
For series [4], the target named is 3,5-F2Y158 InhA. More on the design: species or system Mycobacterium tuberculosis. The settings on record: NADH binding, 25 °C, pH 6.8.
In series [5] the target is T1, wild-type InhA (Mycobacterium tuberculosis, UniProt P9WGR1). Kind of series: Direct binding fluorescence titration of NADH.
Series [6] addresses 2,3,5-F3Y158 InhA. Also on record: species or system Mycobacterium tuberculosis. The settings on record: NADH binding, 25 °C, pH 6.8.
Series [7] has as its target 3,5-F2Y158 InhA. The class given is biochemical, Mycobacterium tuberculosis. The settings on record: read-out: Kiapp; PT166, rapid reversible, global fit to equations 6 and 7.
For series [8], the target named is 3-FY158 InhA. Particulars: read-out: Kiapp; PT166, rapid reversible, global fit to equations 6 and 7.
The test system of series [9] is 2,3,5-F3Y158 InhA. It is filed as biochemical, Mycobacterium tuberculosis.
Series [10] addresses T1, wild-type InhA. Particulars: read-out: Kiapp; PT166, rapid reversible, global fit to equations 6 and 7.
Series [11] relates to Y158F mutant. Particulars: cited from earlier work.

As for `N[C@@H](Cc1cc(F)c(O)c(F)c1F)C(=O)O` [2,3,5-F3Y, 2,3,5-trifluoroTyr], in series [1], the “pKa of the hydroxyl group” value was determined as 6.5.

Turning to `CCCCCCCCC/C=C/C(=O)SCCNC(=O)CCNC(=O)[C@H](O)C(C)(C)COP(=O)(O)OP(=O)(O)OC[C@H]1O[C@@H](n2cnc3c(N)ncnc32)[C@H](O)[C@@H]1OP(=O)(O)O` [DDCOA, trans-2-dodecenoyl-CoA], the “fold higher KMapp for dd-CoA than wild-type InhA” value in [2] was ~ 5 fold.

As usually defined, the Kd is the equilibrium constant for the complex coming apart. A higher Kd goes with weaker binding. For the compound `NC(=O)C1=CN([C@@H]2O[C@H](COP(=O)(O)OP(=O)(O)OC[C@H]3O[C@@H](n4cnc5c(N)ncnc54)[C@H](O)[C@@H]3O)[C@@H](O)[C@H]2O)C=CC1` [NADH], the Kd in [3] worked out at 7.1 ± 0.6 µM; in series [4], 8.1 ± 0.5 µM; in series [5] (25 °C, pH 6.8, C-terminal His-tag InhA), 8.2 ± 0.3 µM; in series [6], 8.7 ± 0.2 µM. Further, the “N (Hill coefficient)” value in [5] (fit to Equation 1) is 3.1 ± 0.3.

Take `CCCCCCc1cc(=O)c(Oc2ccccc2C)cn1C` [PT166]: the Ki is 0.048 ± 0.001 µM in series [7]; 0.033 ± 0.001 µM in series [8]; 0.213 ± 0.002 µM in [9] (read-out: Kiapp, PT166, rapid reversible, global fit to equations 6 and 7); 0.031 ± 0.001 µM in [10]. Besides, the “fold change (decrease in affinity) in Kiapp compared to wild-type” value in series [9] (PT166, 2,3,5-F3Y158 InhA vs wild-type) is ~ 7 fold and 7 fold.

`Oc1cc(Cl)ccc1Oc1ccc(Cl)cc1Cl` [triclosan]: the “fold lower affinity for Y158F mutant compared to wild-type InhA” value in series [11] is reported as ~ 100 fold.
